Test results: ChEMBL document CHEMBL3352785, “Study on one-pot four-component synthesis of 9-aryl-hexahydro-acridine-1,8-diones using SiO2-I as a new heterogeneous catalyst and their anticancer activity” (Bioorg Med Chem Lett, 2014)
≈ marks a conversion by molar mass, not a printed value.

What was measured:
MCF7 = experiment: Anticancer activity against human cells MCF7 cells assessed as growth inhibition after 48 hrs by MTT assay; type: functional, cell-based; conditions: MCF7, 48 h
How it was run: (§1)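 Cells grown in MEM with 10% heat-inactivated FBS, penicillin, streptomycin and amphotericin-B at 37 °C, 5% CO2, and trypsinized with TPVG. Seeded at 1 × 10⁴ cells/well and allowed to adhere for 24 h, then exposed to a range of concentrations for 48 h. MTT (2 mg/mL in PBS) added for 3 h, formazan dissolved in isopropanol, A540 read. Growth inhibition calculated as (control − test)/control × 100.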

HepG2 = experiment: Anticancer activity against human cells HepG2 cells assessed as growth inhibition after 48 hrs by MTT assay; type: functional, cell-based; conditions: HepG2, 48 h; how it was run: as §1

Compound | IC50 (MCF7) [µg/mL] | IC50 (HepG2) [µg/mL]
COc1cccc2c1C(=O)c1c(O)c3c(c(O)c1C2=O)C[C@@](O)(C(=O)CO)C[C@@H]3O[C@H]1C[C@H](N)[C@H](O)[C@H](C)O1 [DOXORUBICIN] | 1.09 (≈ 2.01 µM) | 1.21 (≈ 2.23 µM)
CC1(C)CC(=O)C2=C(C1)NC1=C(C(=O)CC(C)(C)C1)C2c1cccc(C#N)c1 | 4.7 (≈ 12.6 µM) | 1.4 (≈ 3.74 µM)
CC1(C)CC(=O)C2=C(C1)NC1=C(C(=O)CC(C)(C)C1)C2c1cc(F)ccc1O | 6.2 (≈ 16.2 µM) | 8.6 (≈ 22.4 µM)
CCOc1cccc(C2C3=C(CC(C)(C)CC3=O)NC3=C2C(=O)CC(C)(C)C3)c1 | 4.5 (≈ 11.4 µM) | 4.8 (≈ 12.2 µM)
COc1ccc(C2C3=C(CC(C)(C)CC3=O)NC3=C2C(=O)CC(C)(C)C3)cc1 | 9.6 (≈ 25.3 µM) | 8.2 (≈ 21.6 µM)
CC1(C)CC(=O)C2=C(C1)NC1=C(C(=O)CC(C)(C)C1)C2c1ccccc1O | 5.9 (≈ 16.1 µM) | 2.6 (≈ 7.11 µM)
COc1ccc(C2C3=C(CC(C)(C)CC3=O)NC3=C2C(=O)CC(C)(C)C3)c(OC)c1 | 5 (≈ 12.2 µM) | 1.6 (≈ 3.91 µM)
COc1ccc(C2C3=C(CC(C)(C)CC3=O)NC3=C2C(=O)CC(C)(C)C3)cc1Br | 5.3 (≈ 11.6 µM) | 2.2 (≈ 4.8 µM)
